Test results as given in ChEMBL document CHEMBL2331225, “Structure-based design, synthesis and evaluation of novel anthra[1,2-d]imidazole-6,11-dione derivatives as telomerase inhibitors and potential for cancer polypharmacology” (Eur J Med Chem, 2013).
Calls of active or inactive are those of the source. No cut-off for these calls is given here.

Legend:
[1] = molecular target: T1, Telomerase reverse transcriptase (Homo sapiens, UniProt O14746); experiment: Inhibition of TERT transcriptional activity in human H1299 cells assessed SEAP activity at 100 uM incubated for 24 hrs by SEAP assay; assay type: cell-based; design: scale not given: the % may be the effect or the level left
In short: (§1)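 H1299 stable clones carry the hTERT promoter (−3338 to +1 bp) upstream of SEAP, introduced by electroporation and selected with G418. About 2 × 10³ cells per well were grown 24 h at 37 °C, given fresh medium, then drug for 24 h. Collected media were heated at 65 °C for 10 min, mixed with equal SEAP buffer (2 M diethanolamine, 1 mM MgCl₂, 20 mM L-homoarginine) and p-nitrophenyl phosphate at 12 mM final.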

[2] = Cytotoxicity against human H1299 cells assessed as cell viability at 10 uM after 48 hrs by MTT assay; assay type: functional; settings: NCI-H1299, 48 h, read-out: Activity
In short: (§2)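 H1299 cells at about 2 × 10³ per well were grown 24 h at 37 °C in 5% CO₂. Compounds were dissolved in DMSO just before use and diluted into complete medium. After 48 h exposure, MTT was added for 4 h at 37 °C, then lysis buffer (20% SDS, 50% DMF) for 16 h at 37 °C. Absorbance was read at 550 nm.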

[3] = molecular target: T1, Telomerase reverse transcriptase; experiment: Inhibition of TERT transcriptional activity in human H1299 cells assessed SEAP activity at 1 uM incubated for 24 hrs by SEAP assay; assay type: cell-based; design: scale not given: the % may be the effect or the level left; in short: as §1
IMR-90 = experiment: Cytotoxicity against human IMR90 cells after 48 hrs by MTT assay; assay type: cell-based; settings: IMR-90, 48 h
[4] = molecular target: T1, Telomerase reverse transcriptase; experiment: Inhibition of TERT transcriptional activity in human H1299 cells assessed SEAP activity at 10 uM incubated for 24 hrs by SEAP assay; assay type: cell-based; design: scale not given: the % may be the effect or the level left; in short: as §1
[5] = Cytotoxicity against human H1299 cells assessed as cell viability at 100 uM after 48 hrs by MTT assay; assay type: functional; settings: NCI-H1299, 48 h, read-out: Activity; in short: as §2
PC-3 [6] = experiment: Growth inhibition of human PC3 cells after 48 hrs by SRB assay; assay type: functional, cell-based; settings: PC-3, 48 h
In short: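 PC-3 cells were seeded in medium with 5% FBS; after 24 h a plate was fixed with 10% TCA as T₀. Vehicle (0.1% DMSO) or compound was given for 48 h, then cells were TCA-fixed, stained with 0.4% SRB in 1% acetic acid, solubilized in 10 mM Trizma base and read at 515 nm. IC₅₀ is the concentration halving the protein increase seen in controls.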

[7] = Cytotoxicity against human H1299 cells expressing hTERT and SEAP after 48 hrs by MTT assay; assay type: cell-based; settings: nci-h1299, 48 h
In short: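 H1299 stably carrying P_hTERT-SEAP, about 2 × 10³ cells per well, were grown 24 h at 37 °C, washed with PBS and given fresh medium. Compounds were added at varying amounts for 48 h, and growth was measured by MTT read at 550 nm. Values come from three experiments, with untreated cells set as 100%.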

[8] = Cytotoxicity against human H1299 cells assessed as cell viability at 1 uM after 48 hrs by MTT assay; assay type: functional; settings: NCI-H1299, 48 h, read-out: Activity; in short: as §2
[9] = molecular target: T1, Telomerase reverse transcriptase; experiment: Inhibition of TERT activity in human H1299 cells homogenates incubated for 5 mins at 100 uM by TRAP assay; assay type: cell-free
In short: (§3)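 Telomerase-active extracts were prepared from H1299 cells, and lysate protein was measured against BSA standards. Compounds were tested in the TRAP assay, with RNase A-treated extracts as negative controls.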

DU-145 = experiment: Cytotoxicity against human DU145 cells assessed as cell growth level at 10 uM; assay type: functional
A498 = experiment: Cytotoxicity against human A498 cells assessed as cell growth level at 10 uM; assay type: functional
PC-3 [10] = experiment: Cytotoxicity against human PC3 cells assessed as cell growth level at 10 uM; assay type: functional
[11] = molecular target: DNA polymerase I, thermostable (Thermus aquaticus) (UniProt P19821); experiment: Inhibition of Thermus aquaticus DNA polymerase compound after telomerase extension step and before PCR-amplification step during TRAP assay
In short: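 TRAP-m variant: compounds were added after the telomerase extension step and before PCR amplification, using H1299 telomerase extracts, with RNase A-treated extracts as negative control.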

[12] = molecular target: T1, Telomerase reverse transcriptase; experiment: Inhibition of TERT activity in human H1299 cells homogenates incubated for 5 mins by TRAP assay; assay type: cell-free; in short: as §3

T1 sequence (O14746 whole entry): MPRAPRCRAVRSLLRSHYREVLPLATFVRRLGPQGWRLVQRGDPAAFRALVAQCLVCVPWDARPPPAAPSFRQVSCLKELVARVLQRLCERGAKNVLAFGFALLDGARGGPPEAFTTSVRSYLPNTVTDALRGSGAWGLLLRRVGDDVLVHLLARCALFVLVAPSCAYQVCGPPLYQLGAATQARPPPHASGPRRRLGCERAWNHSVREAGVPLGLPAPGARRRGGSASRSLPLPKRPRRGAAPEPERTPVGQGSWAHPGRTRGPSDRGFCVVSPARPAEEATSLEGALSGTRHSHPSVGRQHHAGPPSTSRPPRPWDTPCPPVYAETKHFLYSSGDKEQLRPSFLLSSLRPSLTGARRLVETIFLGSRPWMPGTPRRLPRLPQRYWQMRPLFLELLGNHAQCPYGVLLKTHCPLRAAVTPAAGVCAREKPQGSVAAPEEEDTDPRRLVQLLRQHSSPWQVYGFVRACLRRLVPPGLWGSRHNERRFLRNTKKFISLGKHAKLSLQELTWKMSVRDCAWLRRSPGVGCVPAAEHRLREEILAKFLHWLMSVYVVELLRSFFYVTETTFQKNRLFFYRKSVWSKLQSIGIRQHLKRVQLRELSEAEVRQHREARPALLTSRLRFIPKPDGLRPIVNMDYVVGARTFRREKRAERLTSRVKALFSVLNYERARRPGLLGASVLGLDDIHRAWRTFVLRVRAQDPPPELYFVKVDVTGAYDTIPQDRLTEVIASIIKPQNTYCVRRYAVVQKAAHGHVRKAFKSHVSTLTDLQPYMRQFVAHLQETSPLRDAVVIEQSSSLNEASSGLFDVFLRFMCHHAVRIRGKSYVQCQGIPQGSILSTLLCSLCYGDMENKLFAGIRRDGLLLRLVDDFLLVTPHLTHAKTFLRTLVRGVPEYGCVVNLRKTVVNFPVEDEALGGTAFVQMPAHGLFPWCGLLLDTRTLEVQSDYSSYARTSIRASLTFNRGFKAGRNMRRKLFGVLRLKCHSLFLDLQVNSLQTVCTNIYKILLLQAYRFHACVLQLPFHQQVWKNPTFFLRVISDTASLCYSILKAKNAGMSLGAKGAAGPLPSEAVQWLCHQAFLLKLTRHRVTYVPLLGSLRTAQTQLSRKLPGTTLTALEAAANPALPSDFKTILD
DNA polymerase I, thermostable (Thermus aquaticus), sequence (P19821 whole entry): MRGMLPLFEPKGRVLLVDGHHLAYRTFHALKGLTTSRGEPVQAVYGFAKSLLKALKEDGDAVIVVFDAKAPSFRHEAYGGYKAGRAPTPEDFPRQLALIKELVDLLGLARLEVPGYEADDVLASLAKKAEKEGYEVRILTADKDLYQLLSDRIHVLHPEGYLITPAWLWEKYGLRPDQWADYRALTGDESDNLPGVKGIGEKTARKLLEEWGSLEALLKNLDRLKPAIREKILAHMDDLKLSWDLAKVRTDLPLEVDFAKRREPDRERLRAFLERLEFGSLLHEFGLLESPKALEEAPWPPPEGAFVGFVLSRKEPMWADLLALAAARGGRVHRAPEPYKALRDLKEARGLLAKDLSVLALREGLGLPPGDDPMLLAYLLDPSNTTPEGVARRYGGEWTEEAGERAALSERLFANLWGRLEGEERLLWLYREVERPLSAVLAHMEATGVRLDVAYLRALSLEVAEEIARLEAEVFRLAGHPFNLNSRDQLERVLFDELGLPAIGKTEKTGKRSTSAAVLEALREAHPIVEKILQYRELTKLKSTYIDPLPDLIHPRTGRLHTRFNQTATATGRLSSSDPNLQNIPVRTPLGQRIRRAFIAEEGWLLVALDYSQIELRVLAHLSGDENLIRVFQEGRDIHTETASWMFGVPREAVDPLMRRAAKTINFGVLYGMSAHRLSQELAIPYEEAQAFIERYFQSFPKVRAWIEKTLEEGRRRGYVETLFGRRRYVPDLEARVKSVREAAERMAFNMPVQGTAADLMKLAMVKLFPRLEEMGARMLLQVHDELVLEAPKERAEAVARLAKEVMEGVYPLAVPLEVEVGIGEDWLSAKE

Compound | Activity [1] | viability at 10 µM [2] | Activity [3] | IC50 (IMR-90) | Activity [4] | viability at 100 µM [5] | IC50 (PC-3 [6]) | Activity [7] | viability at 1 µM [8] | TERT inhibition (active/not active) [9] | Activity (DU-145) | Activity (A498) | Activity (PC-3 [10]) | inhibition [11] | IC50 [12]
O=C1c2ccccc2C(=O)c2c1ccc1nc(CCN3CCN(Cc4ccccc4)CC3)[nH]c21 | 0% | 54% | 73% | 100 µM | 5% | 6% | 16 µM | Non-toxic | 96% | inactive | – | – | – | – | –
O=C1c2ccccc2C(=O)c2c1ccc1nc(CCN3CCN(c4ncccn4)CC3)[nH]c21 | 0% | 84% | 83% | 100 µM | 35% | 0% | > 30 µM | Non-toxic | 91% | inactive | – | – | – | – | –
O=C1c2ccccc2C(=O)c2c1ccc1nc(CN3CCN(c4ccccc4)CC3)[nH]c21 | 6% | 54% | 92% | – | 77% | 18% | > 30 µM | – | 90% | inactive | 77.91% | 75.09% | 90.69% | – | –
O=C1c2ccccc2C(=O)c2c1ccc1nc(CN3CCC(CCCC4CCNCC4)CC3)[nH]c21 | 3% | 0% | 96% | – | 8% | 0% | 13.8 µM | – | 97% | Active | – | – | – | inactive | 5 µM
CN(CCc1ccccn1)Cc1nc2ccc3c(c2[nH]1)C(=O)c1ccccc1C3=O | 0% | 99% | 96% | – | 51% | 0% | 14.2 µM | – | 104% | inactive | 99.83% | 69.6% | 83.7% | – | –
O=C1c2ccccc2C(=O)c2c1ccc1nc(CNCc3ccccc3C(F)(F)F)[nH]c21 | 0% | 96% | 87% | – | 81% | 6% | > 30 µM | – | 99% | inactive | – | – | – | – | –
O=C1c2ccccc2C(=O)c2c1ccc1nc(CN3CCCCC3)[nH]c21 | 7% | 79% | 76% | 100 µM | 44% | 20% | 10.3 µM | Non-toxic | 111% | inactive | 81.94% | 61.84% | 74.9% | – | –
O=C(CCCl)Nc1ccc2c(c1NC(=O)CCCl)C(=O)c1ccccc1C2=O | 0% | 34% | 87% | – | 13% | 6% | > 30 µM | – | 94% | inactive | – | – | – | – | –
O=C1c2ccccc2C(=O)c2c1ccc1nc(CCN3CCN(c4ccccc4)CC3)[nH]c21 | 37% | 96% | 103% | – | 93% | 65% | > 30 µM | – | 94% | inactive | – | – | – | – | –
CCN(C)Cc1nc2ccc3c(c2[nH]1)C(=O)c1ccccc1C3=O | 0% | 65% | 97% | – | 39% | 0% | 7.5 µM | – | 99% | inactive | – | – | – | – | –
COc1cccc(CN(C)Cc2nc3ccc4c(c3[nH]2)C(=O)c2ccccc2C4=O)c1 | 0% | 98% | 105% | – | 78% | 9% | 18.7 µM | – | 97% | inactive | – | – | – | – | –
COc1cccc(N2CCN(Cc3nc4ccc5c(c4[nH]3)C(=O)c3ccccc3C5=O)CC2)c1 | 3% | 58% | 105% | – | 30% | 24% | 15.3 µM | – | 81% | inactive | – | – | – | – | –
O=C1c2ccccc2C(=O)c2c1ccc1nc(CCl)[nH]c21 | 3% | 0% | 69% | – | 0% | 0% | 5.1 µM | – | 82% | inactive | – | – | – | – | –
O=C1c2ccccc2C(=O)c2c1ccc1nc(CNCc3ccc4c(c3)OCO4)[nH]c21 | 1% | 103% | 75% | – | 75% | 14% | 22.5 µM | – | 109% | inactive | – | – | – | – | –
O=C1c2ccccc2C(=O)c2c1ccc1nc(CNCc3ccc(C(F)(F)F)cc3)[nH]c21 | 2% | 11% | 52% | – | 8% | 0% | 7.6 µM | – | 74% | inactive | – | – | – | – | –
O=C1c2ccccc2C(=O)c2c1ccc1nc(CN3CCCCCC3)[nH]c21 | 4% | 85% | 107% | – | 66% | 0% | 10.5 µM | – | 104% | inactive | – | – | – | – | –
CN(C)Cc1nc2ccc3c(c2[nH]1)C(=O)c1ccccc1C3=O | 0% | 64% | 84% | – | 45% | 0% | 8.8 µM | – | 99% | inactive | – | – | – | – | –
